Data from ChEMBL document CHEMBL1124943, “Alkylation of DNA by C-10 of 2,7-diaminomitosene” (1990).

Tests used:
Format in all cases: functional
Nucleic Acid [1] = assay: Ability to […] breaks induced by ionozing radiation on exposure for 1 hr at a concentration of 100 ug/mL
Method in brief: (§1)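 Murine L-1210 cells were prelabelled with [2-14C]thymidine (2.0 μCi) for 4 doublings (48 h), then chased 24 h in unlabelled medium. They were exposed 1 h at 37 °C, washed twice at 4 °C, and 10^6 cells were lysed on PVC filters (SDS/glycine/EDTA, pH 10.0). Lysates were digested 1 h with proteinase K (0.5 mg/mL), then alkaline-eluted (pH 12.1) for 15 h. First-order elution rates were converted to rad equivalents against ionizing-radiation standards. Values are the mean of three determinations, or duplicates where marked.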

Nucleic Acid [2] = assay: Ability to […] breaks induced by ionozing radiation on exposure for 1 hr at a concentration of 10 ug/mL; method in brief: as §1
Nucleic Acid [3] = assay: Ability to […] breaks induced by ionozing radiation on exposure for 1 hr at a concentration of 500 ug/mL; method in brief: as §1
Nucleic Acid [4] = assay: Ability to […] breaks induced by ionozing radiation on exposure for 1 hr at a concentration of 50 ug/mL; method in brief: as §1
L1210 [5] = assay: Survival of L-1210 leukemia cells upon exposure to the compound for 1 hr at a concentration of 100ug/mL, measured in colony forming units.; details: Mus musculus, L1210, 1 h; read-out: Survival
L1210 [6] = assay: Survival of L-1210 leukemia cells upon exposure to the compound for 1 hr at a concentration of 10ug/mL, measured in colony forming units.; details: Mus musculus, L1210, 1 h; read-out: Survival
L1210 [7] = assay: Survival of L-1210 leukemia cells upon exposure to the compound for 1 hr at a concentration of 50ug/mL, measured in colony forming units.; details: Mus musculus, L1210, 1 h; read-out: Survival
Nucleic Acid [8] = assay: Ability to […] breaks induced by ionozing radiation on exposure for 1 hr at a concentration of 250 ug/mL; method in brief: as §1
L1210 [9] = assay: Survival of L-1210 leukemia cells upon exposure to the compound for 1 hr at a concentration of 250ug/mL, measured in colony forming units.; details: Mus musculus, L1210, 1 h; read-out: Survival
L1210 [10] = assay: Survival of L-1210 leukemia cells upon exposure to the compound for 1 hr at a concentration of 500ug/mL, measured in colony forming units.; details: Mus musculus, L1210, 1 h; read-out: Survival
L1210 [11] = assay: Survival of L-1210 leukemia cells upon exposure to the compound for 1 hr at a concentration of 1ug/mL, measured in colony forming units.; details: Mus musculus, L1210, 1 h; read-out: Survival
[12] = tested as the 18O-labelled form

| Structure (SMILES) | DNA single strand breaks (Nucleic Acid [1]; [12]) [rad equiv] | DNA single strand breaks (Nucleic Acid [2]; [12]) [rad equiv] | DNA single strand breaks (Nucleic Acid [3]; [12]) [rad equiv] | DNA single strand breaks (Nucleic Acid [4]; [12]) [rad equiv] | DNA single strand breaks (Nucleic Acid [1]) [rad equiv] | DNA single strand breaks (Nucleic Acid [2]) [rad equiv] | viability at 100 µg/mL (L1210 [5]) [%] | viability at 10 µg/mL (L1210 [6]) [%] | viability at 50 µg/mL (L1210 [7]) [%] | DNA single strand breaks (Nucleic Acid [4]) [rad equiv] | DNA single strand breaks (Nucleic Acid [8]) [rad equiv] | DNA single strand breaks (Nucleic Acid [3]) [rad equiv] | viability at 250 µg/mL (L1210 [9]) [%] | viability at 500 µg/mL (L1210 [10]) [%] | viability at 1 µg/mL (L1210 [11]) [%] |
| --- | --- | --- | --- | --- | --- | --- | --- | --- | --- | --- | --- | --- | --- | --- | --- |
| CC1=C(N)C(=O)c2c(COC(N)=O)c3n(c2C1=O)CC(N)C3O (stereo not given) | 50 | 0 | 395 | 0 |  |  |  |  |  |  |  |  |  |  |  |
| COS(C)(=O)=O [METHANESULFONIC ACID METHYL ESTER] |  |  |  |  | 2150 | 583 | 0.2 | 100 | 32 | 935 |  |  |  |  |  |
| CC1=C(N)C(=O)c2c(COC(N)=O)c3n(c2C1=O)CC(N)C3 (stereo not given) |  |  |  |  | 320 | 0 | 8 | 100 | 43 | 110 | 470 | 535 | 0.9 | 0 |  |
| CC1=C(N)C(=O)c2c(COC(N)=O)c3n(c2C1=O)CC(N)C3[18OH] (stereo not given) |  |  |  |  |  |  | 0 | 81 | 2 |  |  |  |  | 0 | 100 |
